The source made the active and inactive calls. No cut-off for these calls is given here.
Legend:
[1] = test system: Hepatocyte; assay: Inhibition of GO/LDHA in hyperoxaluric-primary hepatocyte isolated from Agxt1 knockdown PH1 C57BL/6 mouse assessed as relative oxalate output at 10 uM measured at 24 hrs in the presence of glycolate relative to control; format: cell-based
Summary of the method: (§1)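 Agxt1-/- mouse primary hepatocytes cultured with 5 mM glycolate, inhibitor at 10 μM; extracellular oxalate measured by colorimetric kit 24 and 48 h after inhibitor addition; relative oxalate = oxalate with inhibitor over oxalate without inhibitor; negative values mean below detection limit; mean of three/four replicates ± SD.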

[2] = organism: Homo sapiens; assay: Ratio of Ki for Non-competitive inhibition of human recombinant LDHB to Ki for non-competitive inhibition of human recombinant LDHA
[3] = test system: Hepatocyte; assay: Inhibition of GO/LDHA in hyperoxaluric-primary hepatocyte isolated from Agxt1 knockdown PH1 C57BL/6 mouse assessed as relative oxalate output at 10 uM measured at 48 hrs in the presence of glycolate relative to control; format: cell-based; summary of the method: as §1
[4] = target: T1, 2-Hydroxyacid oxidase 1 (Homo sapiens) (UniProt Q9UJM8); assay: Reversible inhibition of N-terminal His-tagged human recombinant glycolate oxidase expressed in Escherichia coli BL21 (DE3) cells assessed as enzyme recovery using glycolate as substrate at 100 times of IC50 concentration preincubated for 30 mins followed by substrate addition and measured every 60 sec for 15 mins by jump-dilution based Amplex red and horseradish peroxidase fluorescence assay; settings: time 45.0 min
T1 sequence (whole entry): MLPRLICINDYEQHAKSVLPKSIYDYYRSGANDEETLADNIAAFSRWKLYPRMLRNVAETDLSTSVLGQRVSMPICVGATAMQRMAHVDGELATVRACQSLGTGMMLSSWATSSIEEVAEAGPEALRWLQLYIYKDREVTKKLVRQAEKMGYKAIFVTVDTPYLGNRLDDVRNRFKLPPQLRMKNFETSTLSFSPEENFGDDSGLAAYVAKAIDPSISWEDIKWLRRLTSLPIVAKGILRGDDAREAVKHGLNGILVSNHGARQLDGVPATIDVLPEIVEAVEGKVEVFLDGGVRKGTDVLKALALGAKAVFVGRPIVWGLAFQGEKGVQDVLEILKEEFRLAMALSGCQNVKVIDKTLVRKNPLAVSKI

[5] = test system: Hepatocyte; assay: Cytotoxicity against hyperoxaluric-primary hepatocyte isolated from Grhpr-knockdown PH2 C57BL/6 mouse assessed as cell death at 10 uM by MTS assay; format: toxicity, cell-based; settings: hepatocytes, Grhpr-knockdown PH2 (primary hyperoxaluria type 2)
Summary of the method: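 Primary hepatocytes from Agxt1-/- (PH1, 5 mM glycolate), Grhpr-/- (PH2, 10 mM glycolate) or Hoga1-/- (PH3, 10 mM hydroxyproline) mice, incubated with inhibitor at 10 μM; viability followed through the oxalate assay by MTS tetrazolium method.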

[6] = target: T2, 2-Hydroxyacid oxidase 1 (Homo sapiens, UniProt Q9UJM8); assay: Inhibition of N-terminal His-tagged human recombinant glycolate oxidase expressed in Escherichia coli BL21 (DE3) cells using glycolate as substrate preincubated for 10 mins followed by substrate addition and measured after 10 mins by Amplex red and horseradish peroxidase based fluorescence assay
T2 sequence (Q9UJM8 whole entry): T1 sequence (whole entry)

[7] = test system: Hepatocyte; assay: Inhibition of GO/LDHA in hyperoxaluric-primary hepatocyte isolated from Grhpr-knockdown PH2 C57BL/6 mouse assessed as relative oxalate output at 10 uM measured at 48 hrs in the presence of glycolate relative to control; format: cell-based
Summary of the method: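 Grhpr-/- mouse primary hepatocytes cultured with 10 mM glycolate, inhibitor at 10 μM; extracellular oxalate determined colorimetrically at 24 and 48 h post-treatment, expressed relative to untreated medium (RO); negative RO means below detection limit; three/four replicates, mean ± SD.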

[8] = target: T3, Prostaglandin G/H synthase 1 (Ovis aries, UniProt P05979); assay: Inhibition of ovine COX-1 using arachidonic acid as substrate measured every 60 sec for 10 mins by fluorescence based assay
T3 sequence (P05979 whole entry): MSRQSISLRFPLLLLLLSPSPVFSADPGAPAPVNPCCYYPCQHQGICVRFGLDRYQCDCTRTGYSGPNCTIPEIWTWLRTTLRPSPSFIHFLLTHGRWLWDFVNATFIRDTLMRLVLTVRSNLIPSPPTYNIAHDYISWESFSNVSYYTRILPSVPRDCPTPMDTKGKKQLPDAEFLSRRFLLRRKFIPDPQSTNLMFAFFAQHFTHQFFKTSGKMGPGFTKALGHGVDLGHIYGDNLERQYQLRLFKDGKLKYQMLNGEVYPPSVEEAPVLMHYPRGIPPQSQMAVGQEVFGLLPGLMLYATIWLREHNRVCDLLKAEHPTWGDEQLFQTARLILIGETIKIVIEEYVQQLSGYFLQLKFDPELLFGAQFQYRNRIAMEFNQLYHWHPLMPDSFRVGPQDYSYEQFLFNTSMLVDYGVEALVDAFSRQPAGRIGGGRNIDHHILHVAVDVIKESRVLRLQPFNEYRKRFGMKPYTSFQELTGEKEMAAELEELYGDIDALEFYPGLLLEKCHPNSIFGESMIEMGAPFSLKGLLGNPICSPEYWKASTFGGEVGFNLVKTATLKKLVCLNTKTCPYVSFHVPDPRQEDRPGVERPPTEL

Molecule `N.N.O=C(O)c1cc(-c2ccc(CN(Cc3ccccc3)Cc3ccc(-c4ccc(O)c(C(=O)O)c4)o3)o2)ccc1O` has a fold change (FC) [1] of 0.66, a Ratio [2] of 8 and a fold change (FC) [3] of 0.76. The inhibition [4] was “Active”, the Activity [5] was “Non-Toxic” and the IC50 [6] was 1.5 µM. It also gave a fold change (FC) [7] of 0.76 and an IC50 [8] of 24 µM.

— ChEMBL document CHEMBL5120856, “New salicylic acid derivatives, double inhibitors of glycolate oxidase and lactate dehydrogenase, as effective agents decreasing oxalate production” (Eur J Med Chem, 2022)
